According to ChEMBL document CHEMBL1150649, “Neoclerodane and labdane diterpenoids from Plectranthus ornatus” (2002):
Converted amounts (≈) assume the structure as drawn. The source made the active and inactive calls. The calls are words filed in the database; no cut-off is given here.

Legend:
Staphylococcus aureus [1] = experiment: Antimicrobial activities against Staphylococcus aureus ATCC 25923 by broth microdilution method; format: functional
Procedure, shortened: (§1)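 Test compounds were dissolved in DMSO and serially diluted in Mueller-Hinton broth over 250 to 3.9 µg/mL. Broth microdilution followed NCCLS guidelines. MIC was the lowest concentration showing no microbial growth compared with a compound-free control.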

Candida tropicalis = experiment: Antimicrobial activities against Candida tropicalis by broth microdilution method; format: functional; procedure, shortened: as §1
Candida albicans = experiment: Antimicrobial activities against Candida albicans CIP 3153A by broth microdilution method; format: functional; procedure, shortened: as §1
Pseudomonas aeruginosa = experiment: Antimicrobial activities against Pseudomonas aeruginosa ATCC 27853 by broth microdilution method; format: functional; procedure, shortened: as §1
[2] = system: Meyerozyma guilliermondii; experiment: Antimicrobial activities against Candida guilliermondii by broth microdilution method; format: functional; procedure, shortened: as §1
Nakaseomyces glabratus = experiment: Antimicrobial activities against Candida glabrata by broth microdilution method; format: functional; procedure, shortened: as §1
Escherichia coli = experiment: Antimicrobial activities against Escherichia coli ATCC 25922 by broth microdilution method; format: functional; procedure, shortened: as §1
Pichia kudriavzevii = experiment: Antimicrobial activities against Candida krusei by broth microdilution method; format: functional; procedure, shortened: as §1
Staphylococcus aureus [3] = experiment: Antimicrobial activities against Staphylococcus aureus ATCC 25923 by […]; format: functional, organism-based

MIC (Staphylococcus aureus [1])	MIC (Candida tropicalis)	MIC (Candida albicans)	MIC (Pseudomonas aeruginosa)	MIC [2]	MIC (Nakaseomyces glabratus)	MIC (Escherichia coli)	MIC (Pichia kudriavzevii)	Structure (SMILES)	Activity (Staphylococcus aureus [3])
≥ 125 µg/mL	62.5 µg/mL (≈ 160 µM)	62.5 µg/mL (≈ 160 µM)	≥ 125 µg/mL	62.5 µg/mL (≈ 160 µM)	62.5 µg/mL (≈ 160 µM)	≥ 125 µg/mL	62.5 µg/mL (≈ 160 µM)	COC(=O)/C=C(\C)C[C@@H](OC(C)=O)[C@@]1(C)[C@H](C)CC[C@@]2(C)C(C)=CC(=O)C[C@H]12 [PLECTRORNATIN A]	–
–	–	–	–	–	–	–	–	C=C[C@@]1(C)CC(=O)[C@@H]2[C@@]3(C)[C@@H](O)CCC(C)(C)[C@@H]3[C@H](OC(C)=O)C[C@@]2(C)O1 (relative stereo)	Active
≥ 125 µg/mL	62.5 µg/mL (≈ 149 µM)	62.5 µg/mL (≈ 149 µM)	≥ 125 µg/mL	62.5 µg/mL (≈ 149 µM)	62.5 µg/mL (≈ 149 µM)	≥ 125 µg/mL	62.5 µg/mL (≈ 149 µM)	C=C[C@@]1(C)CC(=O)[C@@H]2[C@@]3(C)[C@@H](OC(C)=O)CCC(C)(C)[C@@H]3[C@H](OC(C)=O)C[C@@]2(C)O1 (relative stereo) [PLECTRORNATIN C]	–
